In ChEMBL document CHEMBL3407343, “Functionalized tetrahydro-1H-pyrido[4,3-b]indoles: a novel chemotype with Sirtuin 2 inhibitory activity” (Eur J Med Chem, 2015):
In brackets after ≈: the same amount, converted by molar mass. Activity calls are given as the source filed them. No cut-off for these calls is given here.

How the values were obtained:
[1] = target: T1, NAD-dependent protein deacetylase sirtuin-1 (Homo sapiens) (UniProt Q96EB6); experiment: Inhibition of human recombinant SIRT1 assessed as deacetylation of N-acetyl lysine residue in p53 (317 to 320) at 10 uM after 30 mins by luciferase-mediated luminescence assay relative to control
T1 sequence (whole entry): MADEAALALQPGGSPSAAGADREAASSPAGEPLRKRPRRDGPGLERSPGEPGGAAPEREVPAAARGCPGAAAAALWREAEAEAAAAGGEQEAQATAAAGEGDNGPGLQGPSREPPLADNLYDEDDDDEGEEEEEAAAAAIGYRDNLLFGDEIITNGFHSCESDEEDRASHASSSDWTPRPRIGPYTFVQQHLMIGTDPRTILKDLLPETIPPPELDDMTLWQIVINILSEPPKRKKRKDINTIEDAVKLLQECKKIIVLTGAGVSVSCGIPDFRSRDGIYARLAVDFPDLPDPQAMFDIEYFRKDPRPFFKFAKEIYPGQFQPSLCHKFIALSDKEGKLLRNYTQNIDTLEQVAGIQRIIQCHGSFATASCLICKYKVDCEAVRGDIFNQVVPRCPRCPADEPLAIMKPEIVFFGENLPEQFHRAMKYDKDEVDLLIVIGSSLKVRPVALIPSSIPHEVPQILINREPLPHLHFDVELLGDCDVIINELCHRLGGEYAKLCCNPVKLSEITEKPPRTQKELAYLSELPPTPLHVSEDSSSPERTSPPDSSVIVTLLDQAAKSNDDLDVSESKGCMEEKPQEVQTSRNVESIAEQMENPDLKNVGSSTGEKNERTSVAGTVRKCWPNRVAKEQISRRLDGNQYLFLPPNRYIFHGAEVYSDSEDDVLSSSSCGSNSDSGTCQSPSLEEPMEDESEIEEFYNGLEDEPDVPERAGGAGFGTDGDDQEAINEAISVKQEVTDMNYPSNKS
Method in brief: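 Recombinant human SIRT1 at 0.1 unit/well, with the enzyme amount chosen from the mid-linear range of a signal-to-noise titration, in Sirt-Glo buffer. Serially diluted inhibitor in DMSO covers a 10^3-fold range, with 2.5% DMSO final. The single-point screen is at a fixed 10 µM. Enzyme and inhibitor were agitated 30 min at 25 °C, then Sirt-Glo reagent added and shaken another 30 min at 25 °C before luminescence was read. Activity is % of the enzyme-only control after blank subtraction. IC50 comes from a sigmoidal fit of % activity against log concentration, run in triplicate across ≥2 independent experiments.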

[2] = target: T2, NAD-dependent protein deacetylase sirtuin-2 (Homo sapiens, UniProt Q8IXJ6); experiment: Inhibition of human recombinant SIRT2 assessed as deacetylation of N-acetyl lysine residue in p53 (317 to 320) after 30 mins by luciferase-mediated luminescence assay
T2 sequence (Q8IXJ6 whole entry): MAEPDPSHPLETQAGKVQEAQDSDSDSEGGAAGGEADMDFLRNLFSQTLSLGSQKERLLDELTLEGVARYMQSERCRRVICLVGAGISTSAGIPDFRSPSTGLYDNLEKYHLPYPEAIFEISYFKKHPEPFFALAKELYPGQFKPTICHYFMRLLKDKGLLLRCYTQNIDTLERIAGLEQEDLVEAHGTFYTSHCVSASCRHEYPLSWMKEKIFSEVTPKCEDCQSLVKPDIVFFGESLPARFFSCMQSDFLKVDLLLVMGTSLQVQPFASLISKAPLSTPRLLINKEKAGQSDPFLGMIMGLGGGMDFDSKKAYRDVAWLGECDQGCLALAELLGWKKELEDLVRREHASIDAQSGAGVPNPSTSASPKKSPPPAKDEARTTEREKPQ

Homo sapiens = species: Homo sapiens; experiment: Inhibition of protease (unknown origin) using deacetylated peptide as substrate assessed as luminescence at 100 uM after 30 mins relative to control; design: scale not given: the % may be the effect or the level left
[3] = Inhibition of luciferase (unknown origin) using deacetylated peptide as substrate assessed as luminescence at 25 uM after 30 mins relative to control; design: scale not given: the % may be the effect or the level left
[4] = Self-aggregation of the compound in PBS assessed as derived light scattering count rate at 1 uM at pH 7.4 (reference value: 15.5 +/- 0.4 kilocount/sec); format: physicochemical; settings: buffer, pH 7.4, 1 µM
[5] = Solubility of the compound in phosphate buffer at pH 7.4 at 25 degC by turbimetric method; format: physicochemical
Method in brief: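 Turbidimetric solubility. Compound from DMSO stock was added to phosphate buffer pH 7.4 at 1–50 µM final, with 1% v/v DMSO. Plate shaken 30 min at 25 °C and absorbance read at 620 nm. Solubility is assigned to the concentration range where absorbance rises two-fold or more, from 3 separate determinations.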

[6] = target: T3, NAD-dependent protein deacetylase sirtuin-2 (Homo sapiens) (UniProt Q8IXJ6); experiment: (§1) Non-competitive inhibition of human recombinant SIRT2 using Z-QPK(Me)2K(Ac) as substrate assessed as decrease in maximal enzyme activity preincubated for 60 mins followed by substrate addition measured after 30 mins by double-reciprocal plot analysis in presence of 5 mM NAD+
T3 sequence (whole entry): T2 sequence (Q8IXJ6 whole entry)
Method in brief: (§2)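 Recombinant human SIRT2 at 0.2 unit/well, preincubated 60 min at 25 °C (400 rpm) with inhibitor at four levels including zero, 2.5% DMSO. Detection reagent (acetylated Z-QPK(Me)2K(Ac)-aminoluciferin, NAD and developer) was premixed 60 min at 37 °C, added, and incubated 30 min at 25 °C before luminescence was read. For line 17, substrate was varied (4.12–333.3 µM) at fixed NAD. For line 16, NAD was varied (four levels) at 38.5 µM substrate. Double-reciprocal plots were made, and their slopes replotted against inhibitor concentration for apparent Ki.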

[7] = target: T2, NAD-dependent protein deacetylase sirtuin-2; experiment: as §1; settings: read-out: Ki(app); method in brief: as §2
[8] = target: T3, NAD-dependent protein deacetylase sirtuin-2 (Homo sapiens); experiment: Inhibition of SIRT2 in human HepG2 cells assessed as increase in acetylated p53 at Lys382 and alpha-tubulin level at 2 to 4 uM after 6 hrs by Western blot analysis; format: cell-based
Method in brief: (§3)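 Cells seeded at 50,000 cells/mL in high-glucose DMEM containing compound (0.5% v/v DMSO) and incubated at 37 °C, 5% CO2: HepG2 6 h, MDA-MB-231 24 h. Washed cells were lysed on ice ≥20 min in Tris/NaCl/EDTA/Triton buffer with protease and phosphatase inhibitors, then protein measured by Bradford. SDS-PAGE blots were probed overnight at 4 °C with primary antibodies and detected by HRP/ECL, with re-probing after stripping. Each blot was repeated ≥3 times.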

MDA-MB-231 = experiment: Induction of apoptosis in human MDA-MB-231 cells assessed as upregulation of cleaved PARP protein expression at 2 to 8 uM after 24 hrs by Western blot analysis; format: functional, cell-based; method in brief: as §3

inhibition [1]: 48.5%
IC50 [2]: 3.8 µM
Activity (Homo sapiens): 94.3%
Activity [3]: 94.9%
Activity [4]: 15.6 kC/sec
solubility kinetic [5]: 3.1 µM (≈ 1.36 µg/mL)
inhibition [6]: Dose-dependent effect
Ki [7]: 2.28 µM
inhibition [8]: Active
Compound: CCCCCCCCn1c2c(c3cc(-c4ccc(S(C)(=O)=O)cc4)ccc31)CNCC2
Activity (MDA-MB-231): Active
